Results from paper PMC5460915 (Molecular pharmaceutics, 2015).

Legend:
[1] = biological target: NTR1 (NTR1-positive HT-29 cells) (Homo sapiens, UniProt P30989); experiment: In vitro competitive cell binding assay against 125I-NT; conditions: as supported by the similar IC50 values
[2] = system: NTR1-expressing HT-29 tumor; experiment: Immunohistochemistry and fluorescence microscopy of HT-29 tumor sections; format: in vivo, mice bearing human HT-29 xenograft
In short: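 Dye-conjugated test compound given i.v. to HT-29 xenograft mice, with or without a blocking dose of NT peptide. Tumors taken 4 h p.i., […], cut at 6 μm (cryostat, −25 °C) and fixed in ice-cold acetone for 15 min. Peroxidase quenched with 3% H2O2 in methanol, then blocked with 10% horse serum for 1 h at RT. Anti-CD31 with labelled secondary (1:200), DAPI 2 μg/mL for 20 min at 37 °C. Confocal imaging, 40× objective.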

[3] = In vitro stability in PBS; format: physicochemical; conditions: PBS (1×), 37 MBq/mL, radio-HPLC
In short: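 64Cu-labelled test compound HPLC-purified, solvent evaporated and taken up in 1× PBS at 37 MBq/mL. Radiochemical purity by radio-HPLC at 30 min, 2 h and 6 h of incubation.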

[4] = system: NTR1-positive HT-29 tumor; experiment: Small animal PET imaging in HT-29 xenograft mice; format: in vivo, human HT-29 xenograft in male athymic mice (BALB/c nu/nu)
In short: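 Xenografts were HT-29 cells, 1 × 10^6 per 0.1 mL s.c. in the shoulder, tumors ≥3 mm. Radioligand labelled with 64CuCl2 in NH4OAc pH 5.5 at 37 °C for 60 min, HPLC-purified, in PBS (about 10.2 GBq/μmol). About 3.7 MBq via tail vein, n = 3/group; blocking group co-given 100 μg unlabelled NT. PET at 1 and 4 h p.i. ROI counts/g/min (1 g/mL density assumed) divided by injected dose gave %ID/g.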

[5] = system: NTR1-positive HT-29 tumor; experiment: Ex vivo near-infrared fluorescence imaging of tumors and organs; format: in vivo, mice bearing human HT-29 xenograft
[6] = Biodistribution in nude mice bearing HT-29 tumor; format: in vivo, nude mice bearing HT-29 xenograft; conditions: for tissue uptake at 4 h: male, athymic nude BALB/c nu/nu, mouse, total radioactivity
In short: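 HT-29 cells (McCoy's 5A, 10% FBS, 37 °C, 5% CO2; trypsin-EDTA at 80% confluence) at 1 × 10^6 per 0.1 mL s.c. in the shoulder of 4–6-wk male BALB/c nu/nu mice, used at ≥3 mm tumor diameter. 3.7 MBq 64Cu-labelled test compound (HPLC-purified, in PBS) given. Mice killed under inhalation anesthesia 4 h p.i.; tissues weighed and gamma-counted. Group mean %ID/g ± SD.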

[7] = system: NTR1-positive HT-29 tumor; experiment: In vivo near-infrared fluorescence imaging; set-up: species or system mice bearing human HT-29 xenograft; conditions: 1.5 nmol i.v., 1 and 4 h p.i., Cy5.5 filter set

Chain of NTR1 (NTR1-positive HT-29 cells) (P30989 whole entry): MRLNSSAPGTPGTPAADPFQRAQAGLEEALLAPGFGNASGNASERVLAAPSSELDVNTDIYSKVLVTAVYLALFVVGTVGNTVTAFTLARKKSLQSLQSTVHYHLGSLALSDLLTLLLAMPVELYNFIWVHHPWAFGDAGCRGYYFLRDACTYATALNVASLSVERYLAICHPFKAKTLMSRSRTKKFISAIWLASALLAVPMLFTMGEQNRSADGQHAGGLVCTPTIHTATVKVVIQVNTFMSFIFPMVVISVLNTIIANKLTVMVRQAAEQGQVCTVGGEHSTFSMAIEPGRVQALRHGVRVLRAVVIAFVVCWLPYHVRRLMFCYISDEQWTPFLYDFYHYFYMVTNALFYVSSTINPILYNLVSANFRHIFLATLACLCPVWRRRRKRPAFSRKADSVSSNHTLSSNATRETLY

Row | Structure (SMILES) | binding affinity compared between DOTA-NT-Cy5.5 and NT (in words) [1] | fluorescent signal in tumors of blocking animals (in words) ([2]; 4 h p.i., with blocking dose of NT peptide vs without) | specific binding in HT-29 tumor (in words) ([2]; FL microscope, coinjected Cys-NT peptide) | radiochemical purity ([3]; 30 min after incubation) | radiochemical purity ([3]; 2 h after incubation) | radiochemical purity ([3]; 6 h after incubation) | tumor uptake ([4]; PET ROI, HT-29 xenograft, 1 h p.i., ~3.7 MBq tail vein, n = 3/group, mean ± SD) | inhibition of tumor uptake by nonradioactive Cys-NT (in words) ([4]; blocking experiment, P < 0.05, all time points (Figures 3 and 5: PET and fluorescence)) | uptake in normal organs, blocked vs unblocked (in words) ([4]; liver, kidneys, muscle, with vs without 100 μg unlabeled NT) | tumor uptake relative to liver, optical imaging (in words) ([5]; HT-29 tumor vs liver, optical imaging) | tumor to muscle contrast (in words) ([5]; PET and ex vivo fluorescence, 4 h p.i.) | organs with high probe uptake (in words) ([5]; ex vivo fluorescence, 1.5 nmol i.v., 4 h p.i.) | tumor-to-muscle ratio ([6]; 4 h p.i., based on biodistribution, HT-29 xenograft, mean ± SD) | tumor uptake relative to liver, PET and biodistribution (in words) ([6]; HT-29 tumor vs liver, PET imaging and biodistribution) | muscle, lung, and heart uptake (in words) ([6]; biodistribution, 4 h p.i., 3.7 MBq) | tissue uptake at 4 h ([6]; kidney, 3.7 MBq) | tissue uptake at 4 h ([6]; liver, 3.7 MBq) | tumor fluorescence signal in vivo (in words) [7]
1 | CC[C@H](C)[C@H](NC(=O)[C@H](Cc1ccc(O)cc1)NC(=O)[C@@H]1CCCN1C(=O)[C@H](CCCNC(=N)N)NC(=O)[C@H](CCCNC(=N)N)NC(=O)[C@@H]1CCCN1C(=O)[C@H](CCCCN)NC(=O)[C@H](CSC1CC(=O)N(CCNC(=O)CCCCC[N+]2=C(C=CC=CC=C3N(CC)c4ccc5c(S(=O)(=O)O)cc(S(=O)(=O)[O-])cc5c4C3(C)C)C(C)(C)c3c2ccc2c(S(=O)(=O)O)cc(S(=O)(=O)O)cc32)C1=O)NC(=O)CN1CCN(CC(=O)O)CCN(CC(=O)O)CCN(CC(=O)O)CC1)C(=O)N[C@@H](CC(C)C)C(=O)O (stereo partly drawn) [DOTA-NT-Cy5.5] | not significantly different | very weak fluorescent signals | tumor localization was clearly inhibited by coinjected Cys-NT peptide | – | – | – | – | – | – | – | – | – | – | – | – | – | – | –
2 | CC[C@H](C)[C@H](NC(=O)[C@H](Cc1ccc(O)cc1)NC(=O)[C@@H]1CCCN1C(=O)[C@H](CCCNC(=N)N)NC(=O)[C@H](CCCNC(=N)N)NC(=O)[C@@H]1CCCN1C(=O)[C@H](CCCCN)NC(=O)[C@H](CSC1CC(=O)N(CCNC(=O)CCCCC[N+]2=C(C=CC=CC=C3N(CC)c4ccc5c(S(=O)(=O)O)cc(S(=O)(=O)[O-])cc5c4C3(C)C)C(C)(C)c3c2ccc2c(S(=O)(=O)O)cc(S(=O)(=O)O)cc32)C1=O)NC(=O)CN1CCN(CC(=O)O)CCN(CC(=O)O)CCN(CC(=O)O)CC1)C(=O)N[C@@H](CC(C)C)C(=O)O (stereo partly drawn) [^64Cu-DOTA-NT-Cy5.5, metal not drawn] | – | – | – | greater than 98.9% | > 96.9% | > 90.8% | 1.91 ± 0.22 %ID/g | nonradioactive Cys-NT peptide significantly (P < 0.05) inhibited the tumor uptake | no significant difference in most of the normal organs | higher tumor uptake than liver | both PET and fluorescence gave good tumor to muscle contrast | The tumor, liver, and kidneys are three motifs that showed high probe uptake | 17.44 ± 3.25 | HT-29 tumor has lower uptake than liver | The muscle, lung, and heart had relatively low uptake | 14.2 ± 1.33 %ID/g | 4.63 ± 0.74 %ID/g | the HT-29 tumor lit up at all the time points examined
